An excerpt weighted towards active compounds, which were near 2.4% of everything screened.
HKDC1 inh: HKDC1 hexokinase inhibitors, primary screen, biochemical, fluorescence, uHTS; recombinant HKDC1, G6PDH/diaphorase resazurin coupled fluorescence; 0.16% of 340,000 active; inhibition, % at 20 µM; AID 493160, 2011; Q2TB90;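 active = inhibition above about 35% when tested at 20 µM, limit read from the data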
Target sequence (Q2TB90 whole entry, looked up): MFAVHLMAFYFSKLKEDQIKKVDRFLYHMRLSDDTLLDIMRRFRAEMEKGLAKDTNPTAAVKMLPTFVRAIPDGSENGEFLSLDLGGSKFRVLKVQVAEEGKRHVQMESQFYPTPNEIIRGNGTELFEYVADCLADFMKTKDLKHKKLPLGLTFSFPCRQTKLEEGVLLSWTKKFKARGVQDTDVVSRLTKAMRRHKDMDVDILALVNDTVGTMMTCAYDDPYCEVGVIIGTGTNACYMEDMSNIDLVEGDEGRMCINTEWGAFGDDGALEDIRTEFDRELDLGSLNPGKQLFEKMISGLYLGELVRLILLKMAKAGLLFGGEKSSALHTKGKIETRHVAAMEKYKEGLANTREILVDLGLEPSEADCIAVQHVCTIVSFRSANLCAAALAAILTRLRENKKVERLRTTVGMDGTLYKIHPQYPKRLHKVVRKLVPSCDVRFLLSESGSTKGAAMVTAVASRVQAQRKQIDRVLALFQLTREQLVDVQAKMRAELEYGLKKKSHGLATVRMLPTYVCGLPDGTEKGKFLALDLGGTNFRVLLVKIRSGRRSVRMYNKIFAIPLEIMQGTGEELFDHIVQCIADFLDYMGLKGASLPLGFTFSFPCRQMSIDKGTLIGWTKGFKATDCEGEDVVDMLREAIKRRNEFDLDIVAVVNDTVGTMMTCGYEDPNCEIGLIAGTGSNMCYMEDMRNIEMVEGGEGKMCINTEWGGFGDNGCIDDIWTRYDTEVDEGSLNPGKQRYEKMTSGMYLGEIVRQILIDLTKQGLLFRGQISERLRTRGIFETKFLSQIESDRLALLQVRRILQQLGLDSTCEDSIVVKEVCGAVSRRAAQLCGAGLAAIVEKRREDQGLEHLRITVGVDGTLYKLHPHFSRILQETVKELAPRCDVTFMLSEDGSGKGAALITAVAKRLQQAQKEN
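Test system: Recombinant HKDC1 (HK5) hexokinase enzyme, produced in-house | Input: HKDC1 at 5 µg/mL | Buffer or medium: Tris pH 8.0 buffer with MgCl2, Tween-20, BSA, BME | Schedule: 90 min reaction incubation at room temperature, dark | Technique: Resazurin-to-resorufin fluorescence via G6PDH and diaphorase coupling, 525/613 nm | Controls: DMSO wells with and without enzyme mix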
PfM18AAP inh-1: PfM18AAP inhibitors, malaria aminopeptidase, primary screen, biochemical, QFRET, recombinant enzyme; M18 aspartyl aminopeptidase (Plasmodium falciparum 3D7); H-Glu-NHMec fluorogenic cleavage; inhibition, % at 7.35 µM; 1.2% of 290,000 active; AID 1822, 2009;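 active = inhibition above the campaign mean inhibition over all tested compounds plus 3 SD, cut at about 28% in these data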
A3G deaminase: APOBEC3G DNA deaminase inhibitors, primary screen, biochemical, fluorescence, single-stranded DNA substrate, uHTS; DNA dC->dU-editing enzyme APOBEC-3G (Homo sapiens), Q9HC16; recombinant A3G, ssDNA deamination FAM/TAMRA fluorescence; inhibition, % at 20 µM; 0.28% of 330,000 active;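 active = inhibition of at least 40% at 20 µM, with no more than 30% in the related APOBEC3A deaminase screen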
A3A deaminase: APOBEC3A ssDNA deaminase inhibitors, primary screen, selectivity assay for APOBEC3G inhibitor project, biochemical, FAM/TAMRA oligo cleavage fluorescence; 0.41% of 330,000 active; AID 493011, 2011; recombinant A3A, FAM/TAMRA ssDNA deamination fluorescence; inhibition, % at 20 µM;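 active = at least 40% inhibition at 20 µM here, with at most 30% in a related deaminase screen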
PfG6PD inh: PfG6PD enzyme inhibitors, primary screen, biochemical, fluorescence intensity, uHTS. glucose-6-phosphate dehydrogenase-6-phosphogluconolactonase (Plasmodium falciparum 3D7). PfGluPho enzyme, NADPH resazurin-diaphorase fluorescence. inhibition, % at 20 µM. 0.78% of 350,000 active. AID 504690, 2011;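 active = inhibition reaching at least a set limit at 20 µM in the primary screen, cut at about 59% in these data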
UBC9 SUMO inh: inhibitors of in vitro SUMOylation cascade, primary screen, biochemical, HTRF, uHTS; HTRF SUMOylation assay, SAE1/SAE2 + UBC9; 0.36% of 290,000 active; inhibition, % at 35 µM; SUMO-conjugating enzyme UBC9 (Homo sapiens), P63279; in the data active = inhibition above about 50%, passing the limit was not always enough
PfM18AAP inh-2: PfM18AAP inhibitors, malaria aminopeptidase, confirmation, biochemical, QFRET, recombinant enzyme, triplicate. 28% of 2,400 active. H-Glu-NHMec fluorogenic cleavage. inhibition, % at 7.35 µM. shares compounds with PfM18AAP inh-1;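 active = mean inhibition over replicate wells above the hit cutoff set for the earlier primary screen, cut at about 29% in these data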
CTSL1 counter: cathepsin L1 inhibitors, retest, confirmation, counter-screen for PFM18AAP inhibitor project, biochemical, QFRET, triplicate. shares compounds with PfM18AAP inh-1. purified cathepsin L1, Z-Leu-Arg-MCA fluorescence. inhibition, % at 5.96 µM. 2,400 tested, under 10 active. AID 2178, 2009;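 active = average inhibition across replicates above the hit cutoff set in the earlier primary screen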
APOBEC3G confirm: APOBEC3G deaminase inhibitor retest, confirmation, biochemical, fluorescence, single-stranded DNA substrate, single concentration; recombinant A3G ssDNA deaminase, UDG/FAM-TAMRA fluorescence; AID 493152, 2011; inhibition, % at 20 µM; shares compounds with A3G deaminase; 72% of 890 active;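 active = inhibition reaching a set limit in any replicate at 20 µM, the limit being 80% of the first screen's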
UDG ctr A3G: E. coli UDG inhibitors, confirmation, counter-screen for APOBEC3G inhibitor project, biochemical, single concentration, fluorescence, FAM/TAMRA oligo. shares compounds with A3G deaminase. UDG counterscreen. inhibition, % at 20 µM. 710 tested, under 10 active;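 active = compounds giving 40% or more inhibition at 20 µM in any one of the three replicates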;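 note: inhibitors lower the FAM signal released by uracil excision and alkaline cleavage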
HKDC1 act conf2: HKDC1 hexokinase activators, confirmation, biochemical, single concentration; shares compounds with HKDC1 inh; recombinant HKDC1, G6PDH/diaphorase resazurin fluorescence; hits give low values; inhibition, % at 20 µM; 14% of 740 active; AID 504708, 2011;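 active = inhibition at or below a set negative limit, negative inhibition meaning the enzyme was activated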
PfG6PD confirm: PfG6PD inhibitors, hit retest, confirmation, biochemical, fluorescence intensity, single concentration. AID 504753, 2011. recombinant PfGluPho, NADPH-diaphorase-resazurin fluorescence. shares compounds with PfG6PD inh. inhibition, % at 20 µM. 34% of 2,400 active;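 active = inhibition of at least 50% at 20 µM in any single replicate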
Diaph ctr 10uM: diaphorase inhibitors and chemical oxidizers, confirmation, counter-screen for P. falciparum G6PD inhibitor project, biochemical, fluorescence intensity, 10 µM NADPH | shares compounds with PfG6PD inh | diaphorase-coupled resazurin reduction, NADPH 10 uM | inhibition, % at 20 µM | 39% of 820 active;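 active = average inhibition reaching 50% or more with the compound at 20 µM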;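 note: resorufin red fluorescence formed as diaphorase reduces resazurin using NADPH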
Diaph ctr 30uM: diaphorase inhibitors and chemical oxidizers, confirmation, counter-screen for P. falciparum G6PD inhibitor project, biochemical, fluorescence intensity, 30 µM NADPH; 29% of 820 active; shares compounds with PfG6PD inh; Diaphorase/resazurin coupled assay, resorufin fluorescence; inhibition, % at 20 µM;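 active = inhibition averaging 50% or more, tested at 20 µM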
Of the large screens only hits and unclear results are named; the others gave an inactive call (follow-up assays come after a bar, where shown).

COc1cccc(C(=O)N/N=C(/CCC(=O)O)c2ccccc2)c1	none
COc1cc(OC)cc(C(=O)NCC(=O)N2CCN(c3ccc(O)cc3)CC2)c1	PfM18AAP inh-1 36, PfG6PD inh 60 | PfM18AAP inh-2 inactive | CTSL1 counter inactive | PfG6PD confirm inactive
CCN(CC)C(=O)c1c(C)[nH]c(=S)c(C#N)c1-c1ccco1	PfM18AAP inh-1 56, PfG6PD inh 61 | PfM18AAP inh-2 inactive | CTSL1 counter inactive | PfG6PD confirm 51 | Diaph ctr 10uM inactive | Diaph ctr 30uM inactive
CN=c1scc(C)n1/N=C/c1ccc(O)c(O)c1O	PfM18AAP inh-1 47, PfG6PD inh 88 | PfM18AAP inh-2 inactive | CTSL1 counter inactive | PfG6PD confirm 78 | Diaph ctr 10uM inactive | Diaph ctr 30uM inactive
Cc1cc(O)c(-c2cc(O)c(C)cc2O)cc1O	HKDC1 inh 45, PfM18AAP inh-1 71, A3G deaminase 86, PfG6PD inh 112 | PfM18AAP inh-2 51 | CTSL1 counter inactive | HKDC1 act conf2 inactive | PfG6PD confirm 110 | Diaph ctr 10uM 73 | Diaph ctr 30uM inactive
N#CCC(=O)N/N=C/c1ccc(Sc2nc3ccccc3s2)o1	PfM18AAP inh-1 41, PfG6PD inh 68 | PfM18AAP inh-2 inactive | CTSL1 counter inactive | PfG6PD confirm inactive
COCCN(C(=S)Nc1c(C)cc(C)cc1C)C(C)c1cccnc1 (stereo not given)	PfM18AAP inh-1 49, PfG6PD inh 69 | PfM18AAP inh-2 inactive | CTSL1 counter inactive | PfG6PD confirm inactive
COc1ccc(Br)cc1CNc1ccc(O)cc1	PfM18AAP inh-1 42, PfG6PD inh 68 | PfM18AAP inh-2 inactive | CTSL1 counter inactive | PfG6PD confirm inactive
COc1cccc(CN(Cc2ccco2)C(c2ccc(F)cc2)c2nnnn2C(C)(C)C)c1 (stereo not given)	none
Brc1ccc(/C=N/Nc2nc3ccccc3o2)cc1	none
COc1ccc(NC(=O)CN(C2CCCCC2)S(C)(=O)=O)cc1OC	none
Cc1cc(=O)[nH]c(SCc2nnc(-c3ccccc3)o2)n1	none
CC(NC(=O)c1sc2cc([N+](=O)[O-])ccc2c1Cl)C(C)(C)C (stereo not given)	PfM18AAP inh-1 38, A3G deaminase 55, PfG6PD inh 97 | PfM18AAP inh-2 31 | CTSL1 counter inactive | APOBEC3G confirm 69 | UDG ctr A3G inactive | HKDC1 act conf2 -39 | PfG6PD confirm 70 | Diaph ctr 10uM inactive | Diaph ctr 30uM inactive
COC(=O)Cc1c(C(=O)OC)nnn1-c1ccc(OC(F)(F)F)cc1	none
COc1ccc(-n2c(SCC#N)nc3c(sc(=S)n3-c3ccccc3)c2=O)c(OC)c1	PfM18AAP inh-1 35, PfG6PD inh 91 | PfM18AAP inh-2 inactive | CTSL1 counter inactive | PfG6PD confirm inactive
O=C(Nc1ccc2ncccc2c1)c1ccccc1	none
O=C(O)c1ccccc1C(=O)Nc1n[nH]c(=S)s1	PfM18AAP inh-1 63, A3G deaminase 64, PfG6PD inh 72 | PfM18AAP inh-2 inactive | CTSL1 counter inactive | APOBEC3G confirm 44 | UDG ctr A3G inactive | PfG6PD confirm inactive
CN(C)S(=O)(=O)c1cc(NC(=O)COC(=O)Cc2ccc(Cl)cc2Cl)ccc1Cl	none
COc1ccccc1NC(=O)NNC(=O)c1ccc2ccccc2c1	none
Cc1sc(NC(=O)Nc2ccccc2)c(C(N)=O)c1C	PfM18AAP inh-1 37, PfG6PD inh 74 | PfM18AAP inh-2 inactive | CTSL1 counter inactive | PfG6PD confirm inactive
C=CCN=c1scc(-c2ccco2)n1/N=C/c1ccc(O)c(O)c1O	PfM18AAP inh-1 45, PfG6PD inh 73 | PfM18AAP inh-2 inactive | CTSL1 counter inactive | PfG6PD confirm 48 | Diaph ctr 10uM inactive | Diaph ctr 30uM inactive
CCOC(=O)CSc1nnc(CNC(=O)c2cccs2)n1-c1cc(C)ccc1C	none
CC1(C)NC(=O)N(CC(=O)N2CCC(Cc3ccccc3)CC2)C1=O	none

Bioassay records deposited in PubChem by several laboratories.
